Calls of active or inactive are those of the source. No cut-off for these calls is given here.
What was measured:
[1] = Induction of IL13 secretion in human CD161+ CD3+ NKT cells at 10 ug/ml after 18 hrs relative to basal level; type: functional
Method in brief: (§1)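 Human Vα24i NKT cell lines were expanded for 10 days on irradiated (3,000 rad) autologous immature DCs with 10 units/ml IL-2. The cells (1 × 10^5) were cocultured with 5 × 10^4 irradiated immature CD14+ DCs plus glycolipid at 10 μg/ml. Supernatants were collected at 18 h and read on a 22-plex Luminex bead panel. Triplicates, mean ± SD.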

Mus musculus [2] = experiment: Induction of IFN-gamma secretion in BALB/c mouse serum at 2 ug, iv after 18 hrs relative to control; type: functional
Method in brief: (§2)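 BALB/c mice received an i.v. injection of 100 μl of glycolipid diluted to 20 μg/ml in saline from DMSO stock, with 1% DMSO as vehicle. Serum cytokines/chemokines were measured at 2 and 18 h after injection.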

Mus musculus [3] = experiment: Induction of IL13 secretion in BALB/c mouse serum at 2 ug, iv after 2 hrs relative to control; type: functional; method in brief: as §2
[4] = Induction of RANTES secretion in human CD161+ CD3+ NKT cells at 10 ug/ml after 18 hrs relative to basal level; type: functional; method in brief: as §1
[5] = Induction of IL10 secretion in human CD161+ CD3+ NKT cells at 10 ug/ml after 18 hrs relative to basal level; type: functional; method in brief: as §1
Mus musculus [6] = experiment: Induction of GM-CSF secretion in BALB/c mouse serum at 2 ug, iv after 2 hrs relative to control; type: functional; method in brief: as §2
[7] = Induction of MIPalpha secretion in human CD161+ CD3+ NKT cells at 10 ug/ml after 18 hrs relative to basal level; type: functional; method in brief: as §1
[8] = Induction of IL6 secretion in human CD161+ CD3+ NKT cells at 10 ug/ml after 18 hrs relative to basal level; type: functional; method in brief: as §1
Mus musculus [9] = experiment: Induction of MIPbeta secretion in BALB/c mouse serum at 2 ug, iv after 2 hrs relative to control; type: functional; method in brief: as §2
NKT = experiment: Stimulation of cell expansion of human invariant CD161+/ Valpha24+/ CD56+/ CD3+ NKT cells by flow cytometry method; type: functional, cell-based
Method in brief: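 CD56+ NK/NKT mixtures (2 × 10^6) were isolated from human leukopaks with anti-CD56 microbeads. They were cocultured with 4 × 10^5 autologous immature CD14+ DCs pulsed with glycolipid at 3 μg/ml, or with 0.3% DMSO, on day 2 for 18 h. Suspension cells were then transferred and kept in 100 units/ml IL-2 with fresh medium every 3 days. On day 9, CD161+/Vα24TCR+ cells were gated by flow cytometry and total Vα24i NKT cells counted. Triplicates, mean ± SD.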

Mus musculus [10] = experiment: Induction of IL4 secretion in BALB/c mouse serum at 2 ug, iv after 2 hrs relative to control; type: functional; method in brief: as §2
[11] = Induction of IL3 secretion in human CD161+ CD3+ NKT cells at 10 ug/ml after 18 hrs relative to basal level; type: functional; method in brief: as §1
[12] = Induction of IL12p70 secretion in human CD161+ CD3+ NKT cells at 10 ug/ml after 18 hrs relative to basal level; type: functional; method in brief: as §1
TC1 = experiment: Antitumor activity in TC1 cells xenografted C57BL/6 mouse assessed as suppression of tumor growth at 2 ug, iv; type: functional, cell-based
Method in brief: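 C57BL/6 mice (n = 5/group) were inoculated i.v. with TC-1 lung cancer cells. They were then treated i.v. with 2 μg glycolipid per mouse, or 100 μl of 1% DMSO, twice weekly for 4 weeks. Kaplan–Meier survival and body weight were followed, with tumor-free mice as an additional control.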

Mus musculus [13] = experiment: Induction of RANTES secretion in BALB/c mouse serum at 2 ug, iv after 2 hrs relative to control; type: functional; method in brief: as §2
[14] = Induction of TNFalpha secretion in human CD161+ CD3+ NKT cells at 10 ug/ml after 18 hrs relative to basal level; type: functional; method in brief: as §1
[15] = Induction of GM-CSF secretion in human CD161+ CD3+ NKT cells at 10 ug/ml after 18 hrs relative to basal level; type: functional; method in brief: as §1
[16] = Induction of MCP1 secretion in human CD161+ CD3+ NKT cells at 10 ug/ml after 18 hrs relative to basal level; type: functional; method in brief: as §1
Mus musculus [17] = experiment: Activation of dendritic cells in BALB/c mouse at 2 ug, iv after 72 hrs by flow cytometry; type: functional, organism-based
Method in brief: (§3)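 BALB/c mice (n = 4/group) were given 100 μl of glycolipid at 20 μg/ml in saline i.v., or 100 μl of 1% DMSO. Spleens were harvested after 72 h and splenocyte subsets counted by flow cytometry: mature DCs as CD11c+/CD80+/CD86+, activated NK as U5A2-13Ag+/CD3−/CD69+, activated NKT as U5A2-13Ag+/CD3+/CD69+. Assays were run in duplicate, mean ± SD.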

Mus musculus [18] = experiment: Activation of B cells in BALB/c mouse at 2 ug, iv after 72 hrs by flow cytometry; type: functional, organism-based
Mus musculus [19] = experiment: Induction of IL6 secretion in BALB/c mouse serum at 2 ug, iv after 2 hrs relative to control; type: functional; method in brief: as §2
Mus musculus [20] = experiment: Induction of IL2 secretion in BALB/c mouse serum at 2 ug, iv after 2 hrs relative to control; type: functional; method in brief: as §2
Mus musculus [21] = experiment: Activation of NKT cells in BALB/c mouse at 2 ug, iv after 72 hrs by flow cytometry; type: functional, organism-based; method in brief: as §3
[22] = Induction of IFN-gamma secretion in human CD161+ CD3+ NKT cells at 10 ug/ml after 18 hrs relative to basal level; type: functional; method in brief: as §1
[23] = Induction of IL8 secretion in human CD161+ CD3+ NKT cells at 10 ug/ml after 18 hrs relative to basal level; type: functional; method in brief: as §1
Mus musculus [24] = experiment: Induction of KC secretion in BALB/c mouse serum at 2 ug, iv after 2 hrs relative to control; type: functional; method in brief: as §2
[25] = Induction of IL12p40 secretion in human CD161+ CD3+ NKT cells at 10 ug/ml after 18 hrs relative to basal level; type: functional; method in brief: as §1
Mus musculus [26] = experiment: Induction of IL10 secretion in BALB/c mouse serum at 2 ug, iv after 18 hrs relative to control; type: functional; method in brief: as §2
Mus musculus [27] = experiment: Induction of MCP1 secretion in BALB/c mouse serum at 2 ug, iv after 2 hrs relative to control; type: functional; method in brief: as §2
4T1 = experiment: Antitumor activity in mouse 4T1 cells xenografted BALB/c mouse assessed as suppression of tumor growth at 2 ug, iv; type: functional, cell-based
Method in brief: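 BALB/c mice (n = 6) were inoculated s.c. with 4T1 breast cancer cells. From day 3 they were treated i.v. with glycolipid or vehicle twice weekly for 4 weeks. Tumor volume was recorded every 3 days for 1 month, and survival was monitored up to 54 days.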

Mus musculus [28] = experiment: Induction of IL12p70 secretion in BALB/c mouse serum at 2 ug, iv after 18 hrs relative to control; type: functional; method in brief: as §2
Mus musculus [29] = experiment: Activation of natural killer cells in BALB/c mouse at 2 ug, iv after 72 hrs by flow cytometry; type: functional, organism-based; method in brief: as §3
Mus musculus [30] = experiment: Induction of TNFalpha secretion in BALB/c mouse serum at 2 ug, iv after 18 hrs relative to control; type: functional; method in brief: as §2
[31] = Induction of IL2 secretion in human CD161+ CD3+ NKT cells at 10 ug/ml after 18 hrs relative to basal level; type: functional; method in brief: as §1
Mus musculus [32] = experiment: Induction of IL12p40 secretion in BALB/c mouse serum at 2 ug, iv after 18 hrs relative to control; type: functional; method in brief: as §2
Mus musculus [33] = experiment: Induction of IL1-beta secretion in BALB/c mouse serum at 2 ug, iv after 18 hrs relative to control; type: functional; method in brief: as §2
[34] = Induction of IL4 secretion in human CD161+ CD3+ NKT cells at 10 ug/ml after 18 hrs relative to basal level; type: functional; method in brief: as §1
Mus musculus [35] = experiment: Increase in CD8/CD4 T cell ratio in BALB/c mouse at 2 ug, iv after 72 hrs by flow cytometry; type: functional, organism-based
Mus musculus [36] = experiment: Induction of IL3 secretion in BALB/c mouse serum at 2 ug, iv after 2 hrs relative to control; type: functional; method in brief: as §2
[37] = Induction of IL15 secretion in human CD161+ CD3+ NKT cells at 10 ug/ml after 18 hrs relative to basal level; type: functional; method in brief: as §1

SMILES: CCCCCCCCCCCCCC[C@@H](O)[C@@H](O)[C@H](CO[C@H]1O[C@H](CO)[C@H](O)[C@H](O)[C@H]1O)NC(=O)CCCCCCCCCCc1ccccc1
- Activity [1]: 1.6
- Activity (Mus musculus [2]): 166.1
- Activity (Mus musculus [3]): 7.7
- Activity [4]: 1.6
- Activity [5]: 1.8
- Activity (Mus musculus [6]): 2.7
- Activity [7]: 3.4
- Activity [8]: 2.1
- Activity (Mus musculus [9]): 5.1
- Activity (NKT): Active
- Activity (Mus musculus [10]): 49.6
- Activity [11]: 2.5
- Activity [12]: 3
- Activity (TC1): Active
- Activity (Mus musculus [13]): 2.2
- Activity [14]: 7.4
- Activity [15]: 5.4
- Activity [16]: 0.6
- Activity (Mus musculus [17]): Active
- Activity (Mus musculus [18]): Active
- Activity (Mus musculus [19]): 5.8
- Activity (Mus musculus [20]): 50.5
- Activity (Mus musculus [21]): Active
- Activity [22]: 6.2
- Activity [23]: 1.8
- Activity (Mus musculus [24]): 6.9
- Activity [25]: 2.1
- Activity (Mus musculus [26]): 1.3
- Activity (Mus musculus [27]): 23.6
- Activity (4T1): Active
- Activity (Mus musculus [28]): 1.6
- Activity (Mus musculus [29]): Active
- Activity (Mus musculus [30]): 45.6
- Activity [31]: 3.9
- Activity (Mus musculus [32]): 2.4
- Activity (Mus musculus [33]): 3.4
- Activity [34]: 1.9
- Activity (Mus musculus [35]): Active
- Activity (Mus musculus [36]): 1.9
- Activity [37]: 2.7
